High-throughput results from PubChem.
SIRT5 inh – blocks human SIRT5 desuccinylation of peptide; AID 652115; Purified SirT5, succinyl-peptide AMC, trypsin-coupled fluorescence; inhibition, % at 15 µM; 330,000 tested, 1.1% active; in the data active = inhibition above about 15%; inconclusive = no clear call, values can overlap the other calls
Target sequence (Q9NXA8 whole entry, looked up): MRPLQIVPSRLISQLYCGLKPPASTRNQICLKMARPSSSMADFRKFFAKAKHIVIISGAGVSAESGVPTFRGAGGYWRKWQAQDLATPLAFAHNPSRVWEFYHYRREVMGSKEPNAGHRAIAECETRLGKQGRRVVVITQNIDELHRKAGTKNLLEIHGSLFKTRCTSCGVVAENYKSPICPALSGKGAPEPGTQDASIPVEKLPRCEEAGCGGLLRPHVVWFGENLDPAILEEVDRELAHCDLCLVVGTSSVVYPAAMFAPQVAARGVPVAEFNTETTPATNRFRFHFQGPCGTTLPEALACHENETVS
DENV2 CPE – inhibitors of DENV2 cytopathic effect; DENV2-infected cells, cytopathic effect rescue, plate reader; CPE inhibition, % at 9.99 µM; 350,000 tested, 1.7% active; AID 651640; in the data active = CPE inhibition above about 20%, passing the limit was not always enough; inconclusive = no clear call, values can overlap the other calls; tested in BHK-21 cells
E-selectin induc – E-selectin induction on HUVECs. P16581. HUVEC E-selectin immunofluorescence imaging; normalized: neutral wells 0, TNF-alpha wells 100. activation, % at 7.58 µM. 260,000 tested, 0.37% active;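 active = mean E-selectin-positive cell signal at least 10% of the positive control, reached in at least 60% of replicates, without over 20% cell loss; inconclusive = no rule given, readout overlaps actives, possibly toxicity-flagged; inactive = the rest, including those meeting only one limit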
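Test system: HUVEC; input: 3,000 HUVEC/well; measured by: immunofluorescence imaging; read-out: % PE-positive cells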
Hits are given with their value; n = inactive; u = inconclusive; x = not tested or not shown; ! = a repeat was not active. Most compounds without a hit are left out; they make up all but 2.8% or so of the library.

SMILES	SIRT5 inh	DENV2 CPE	E-selectin induc
Cc1cc(C)c(OCC(=O)NCC(C)(C)N2CCOCC2)c(C)c1	30	u	n
Cc1ccc(S(=O)(=O)N(C)C[C@@H]2Oc3ccc(NC(=O)NC4CCCCC4)cc3C(=O)N([C@H](C)CO)C[C@@H]2C)cc1	n	28	n
O=C(C[C@@H]1C[C@@H]2c3cc(NC(=O)C4CCC4)ccc3O[C@@H]2[C@@H](CO)O1)NCc1ccc2c(c1)OCO2	n	n	n
COc1ccc(CN(C)C[C@H]2OCCCC[C@@H](C)Oc3ccc(NC(=O)NC(C)C)cc3C(=O)N([C@H](C)CO)C[C@H]2C)cc1	n	85.5	n
CN1c2ccc(-c3ccccc3)cc2[C@H]2[C@H](CCN2S(=O)(=O)c2ccccc2F)[C@@H]1CO	n	n	n
CCOc1ncccc1C(=O)OCC(=O)NCc1ccc(C(=O)OC)cc1	n	67.3	n
C[C@@H]1CN([C@H](C)CO)C(=O)c2cc(NC(=O)NC3CCCCC3)ccc2O[C@H]1CN(C)S(=O)(=O)c1ccc(Cl)cc1	n	n	141
COc1cccc(-c2ccc3n(c2=O)C[C@@H]2[C@@H](CO)[C@H](C(=O)NC4CCCC4)[C@H]3N2C)c1	n	n	n
Cc1ccccc1S(=O)(=O)/N=C(/c1ccccc1)N1CCOCC1	16	n	x
C/C(=N\NC(=O)c1cc(-c2ccccc2C)nc2ccccc12)c1cccnc1	n	n	50
Cc1ccc(S(=O)(=O)N[C@@H]2CC[C@@H](CCNC(=O)C3CCOCC3)O[C@@H]2CO)cc1	n	n	n
C[C@H]1CN([C@@H](C)CO)C(=O)c2cc(NC(=O)CCCCCC(=O)Nc3ccccc3N)ccc2O[C@H]1CN(C)C(=O)NC1CCCCC1	x	x	n
COc1ccc(S(=O)(=O)N2CCC3(CC2)CN(C(=O)CN(C)C)[C@@H](CO)c2c3c3ccc(OC)cc3n2C)cc1	n	n	n
CO[C@@H]1CN(C)C(=O)c2ccc(NC(=O)C3CCOCC3)cc2OC[C@H](C)N(C(C)=O)C[C@@H]1C	x	n	n
Cc1ccc(S(=O)(=O)Nc2ccc3c(c2)C(=O)N([C@H](C)CO)C[C@H](C)[C@@H](CN(C)S(=O)(=O)c2ccccc2)OCCCC[C@H](C)O3)cc1	n	n	n
Cc1ccc(S(=O)(=O)N[C@@H]2CC[C@H](CC(=O)NCc3ccc(Cl)c(Cl)c3)O[C@@H]2CO)cc1	n	n	n
Cc1cc2c(cc1S(=O)(=O)N1CCN(c3cccc(C(F)(F)F)c3)CC1)OCC(=O)N2	n	31.6	n
O=C(Nc1nnc(-c2ccco2)o1)c1ccc(S(=O)(=O)N2CCCC2)cc1	n	n	x
C[C@H]1CN([C@@H](C)CO)C(=O)Cc2cc(NS(=O)(=O)c3ccc(Cl)cc3)ccc2O[C@H]1CN(C)C(=O)Nc1ccccc1	n	n	n
N#Cc1cccc(-c2ccc(C3[C@@H]4CN(C(=O)c5cccnc5)C[C@H]3N4)cc2)c1 (some centres undefined)	x	84!	u
COCC(=O)Nc1ccc2c(c1)[C@H]1C[C@H](CC(=O)N3CCCCC3)O[C@@H](CO)[C@H]1O2	x	n	n
C[C@H]1CN([C@@H](C)CO)S(=O)(=O)c2ccc(/C=C/c3ccccc3)cc2O[C@@H]1CN(C)C(=O)c1ccc2c(c1)OCO2	n	n	n
O=C1ON=C(c2ccccc2)/C1=C/c1ccco1	19.6	n	x
O=C(O)c1ccccc1/C=N/Nc1ccc(S(=O)(=O)N2CCCC2)cc1[N+](=O)[O-]	n	n	n
C/C=C(\C)CN1CCC(n2nccc2NC(=O)CCOc2ccccc2)CC1	n	n	x
SMILES	SIRT5 inh	DENV2 CPE	E-selectin induc
CCC(=O)N1[C@H](CO)[C@@H](c2ccc(-c3cccc(OC)c3)cc2)C12CN(C(C)=O)C2	n	n	n
C[C@H](CO)N1C[C@H](C)[C@H](CN(C)S(=O)(=O)c2cccc(F)c2)Oc2ncccc2C1=O	n	n	n
C[C@@H]1CN([C@H](C)CO)C(=O)Cc2cc(NS(=O)(=O)c3cccs3)ccc2O[C@@H]1CN(C)C(=O)Nc1ccccc1	n	n	n
COCCNc1nc(NCc2cnc(C)cn2)c2sccc2n1	17	n	n
COc1ccc(NC(=O)N2C[C@@H](O)COC[C@@H]3O[C@H](CC(=O)N4CCN(C)CC4)CC[C@H]32)cc1	n	n	n
CCN1CCC(N2CCN(c3ccc(F)cc3)CC2)CC1	n	28	n
COc1ccc(CN(C)C[C@@H]2Oc3ccc(NC(=O)Nc4c(C)noc4C)cc3CC(=O)N([C@H](C)CO)C[C@@H]2C)cc1	n	40.8	n
N#Cc1cccc(-c2ccc(C3[C@@H]4CN(C(=O)C5CC5)C[C@H]3N4)cc2)c1 (some centres undefined)	n	u	n
C[C@H]1CN([C@@H](C)CO)C(=O)Cc2cc(NS(=O)(=O)c3cccs3)ccc2O[C@@H]1CN(C)Cc1ccc2c(c1)OCO2	n	n	n
CC(C)NC(=O)N[C@@H]1CC[C@H](CCNC(=O)C2CCCC2)O[C@H]1CO	x	n	n
COc1ccc(S(=O)(=O)Nc2cccc3c2O[C@H](CN(C)Cc2ccc(Cl)c(Cl)c2)[C@@H](C)CN([C@H](C)CO)C3=O)cc1	15.1	25.2	n
COc1ccc(CN(C)C[C@H]2Oc3ccc(NC(=O)Nc4c(C)noc4C)cc3C(=O)N([C@@H](C)CO)C[C@H]2C)cc1	n	n	239.1
CC(C)NC(=O)N(C)C[C@@H]1Oc2ccc(NS(=O)(=O)c3cccs3)cc2CC(=O)N([C@H](C)CO)C[C@@H]1C	n	n	26
CCC(=O)Nc1ccc2c(c1)C(=O)N(C)C[C@H](OC)[C@H](C)CN(CCc1ccccc1)[C@@H](C)CO2	n	n	n
C[C@H](CO)N1C[C@H](C)[C@@H](CN(C)C(=O)Nc2ccc(F)cc2)OCCCC[C@H](C)Oc2ccc(N(C)C)cc2C1=O	n	n	n
C[C@H](CO)N1C[C@H](C)[C@@H](CN(C)C(=O)Nc2ccc(C(F)(F)F)cc2)Oc2ccc(NC(=O)Nc3ccc(F)cc3)cc2CC1=O	x	n	n
CC=Cc1ccc2n(c1=O)C[C@H]1[C@H](CO)[C@@H](C(=O)NCC(F)(F)F)N(CCC)[C@@H]21 (mixture of isomers)	n	n	n
C[C@@H]1CN([C@@H](C)CO)C(=O)c2cc(NC(=O)Nc3ccc(F)cc3)ccc2O[C@H]1CN(C)S(=O)(=O)c1ccccc1	n	u	n
Cc1cc(C)nc(N/N=C/c2sccc2C)n1	20	n	x
COc1ccc(NC(=O)N(C)C[C@H]2Oc3c(NC(=O)CCCCCC(=O)Nc4ccccc4N)cccc3C(=O)N([C@H](C)CO)C[C@@H]2C)cc1	n	n	n
C[C@H](CO)N1C[C@H](C)[C@@H](CN(C)C(=O)c2ccc3c(c2)OCO3)Oc2cc(-c3ccccc3)ccc2S1(=O)=O	x	x	n
O=C(C[C@@H]1CC[C@@H](NC(=O)Cc2cccnc2)[C@@H](CO)O1)Nc1ccc(-c2ccccc2)cc1	n	n	n
O=C(c1cccc(F)c1)N1C[C@H]2[C@@H](c3ccccc31)[C@H](CO)N2C(=O)C1CCCC1	n	n	n
O=C(NCc1ccccc1)C1=C[C@H](C2CCCCC2)C[C@H](OCc2ccc(CO)cc2)O1	n	n	n
C[C@@H]1CN([C@H](C)CO)C(=O)c2cc(NC(=O)Nc3cccc4ccccc34)ccc2O[C@@H](C)CCCCO[C@@H]1CN(C)C(=O)C1CCCCC1	n	n	n
C[C@@H]1CN([C@H](C)CO)C(=O)c2cccc(NC(=O)c3ccc(-c4nccs4)cc3)c2O[C@H]1CN(C)C(=O)Nc1ccc(F)cc1	n	n	n
